Compounds with a hit are over-represented: about 5.8% of the library has one in this group of screens.
ROMK primary = modulators of human ROMK potassium channel | B-score at 10 µM | actives 2% (n = 130,000) | AID 1918 | Tet-inducible ROMK, thallium flux fluorescence; actives lie on both sides;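 active = signal ratio slope over the read window, or its plate-corrected B-score, at least 3 SD from the plate mean, either direction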;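 note: B-score of the F/F0 ratio slope over 7 to 12 s after thallium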
RBBP9 inhibitor = blocks human serine hydrolase RBBP9; O75884; recombinant RBBP9, FP-Rh probe fluorescence polarization; inhibition, % at 7.94 µM; actives 0.2% (n = 220,000); AID 1515;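 active = inhibition above the campaign mean of all tested compounds plus 3 SD, cut at about 14% in these data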;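 note: plate controls were DMSO wells with RBBP9 for no effect and wells lacking RBBP9 protein for full effect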
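System: RBBP9 protein / Quantity: 2.5 µM RBBP9 dispensing solution, before mixing / Also added: Serine-hydrolase probe FP-Rh, 375 nM pre-mixing / Dosing: 7.94 µM single dose, 0.794% DMSO / Timing: enzyme-compound preincubation 30 min, then probe labeling 45 min, 25 °C / Signal: FP readout at 525/598 nm / Controls: DMSO-treated enzyme wells and wells lacking RBBP9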
p47phox inh = p47phox (human) inhibition | P14598 | p47phox/p22phox peptide binding, fluorescence polarization, 2 h | inhibition, % at 24.7 µM | actives 0.53% (n = 220,000) | AID 1274;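 active = inhibition above about 30%, limit read from the data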;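 note: 0% = p47phox with labelled peptide and 100% = labelled peptide alone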
Target sequence (P14598 whole entry, looked up): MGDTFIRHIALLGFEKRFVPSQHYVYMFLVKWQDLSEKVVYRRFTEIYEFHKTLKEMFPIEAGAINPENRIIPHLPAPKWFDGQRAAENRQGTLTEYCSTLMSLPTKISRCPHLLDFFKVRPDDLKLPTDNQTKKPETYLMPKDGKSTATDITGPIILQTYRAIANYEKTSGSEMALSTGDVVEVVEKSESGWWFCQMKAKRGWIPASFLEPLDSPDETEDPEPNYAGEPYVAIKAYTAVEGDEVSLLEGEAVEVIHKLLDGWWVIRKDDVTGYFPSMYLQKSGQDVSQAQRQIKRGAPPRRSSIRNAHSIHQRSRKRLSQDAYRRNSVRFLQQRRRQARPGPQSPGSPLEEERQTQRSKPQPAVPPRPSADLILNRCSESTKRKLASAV
Cl transport mod = KCC2 (human) Cl- transport modulation; B-score of Tl+ flux slope (higher = more flux/activation; lower = inhibition) at 10 µM; AID 1456; Q9H2X9; KCC2 cells, thallium flux FluoZin-2 fluorescence; actives 2.2% (n = 190,000);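 active = thallium flux slope and its plate-corrected score both differing from the plate sample mean at a set confidence after two filtering rounds, in either direction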;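 note: slope of fluorescence scaled to starting intensity during 10 to 20 s after thallium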
14-3-3 Bad PPI = disrupts binding of bovine 14-3-3 zeta to phospho-Bad peptide | TR-FRET 14-3-3zeta/Dy647-pBad peptide displacement, 1 h | actives 0.71% (n = 220,000) | P63103 | inhibition, % at 21.7 µM | AID 781;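 active = inhibition above about 70%, limit read from the data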;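 note: 0% = full 14-3-3 plus peptide FRET controls and 100% = background without 14-3-3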
Target sequence (P63103 whole entry, looked up): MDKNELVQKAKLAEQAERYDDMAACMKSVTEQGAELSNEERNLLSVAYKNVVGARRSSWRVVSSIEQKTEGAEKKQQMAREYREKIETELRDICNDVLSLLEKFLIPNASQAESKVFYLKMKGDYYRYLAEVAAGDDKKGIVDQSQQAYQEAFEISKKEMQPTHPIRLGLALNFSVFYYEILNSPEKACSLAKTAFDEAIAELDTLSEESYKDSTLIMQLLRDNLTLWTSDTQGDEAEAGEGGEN
WT yeast gro inh = growth inhibition of WT yeast, mitochondrial fusion screen; mitochondrial fusion phenotypic screen, WT strain; inhibition, % at 10 µM; actives 2.1% (n = 190,000); AID 1362; in the data active = inhibition above about 58%; tested in S. cerevisiae
The depositor's hits bear a star; · = no result given.

SMILES	ROMK primary	RBBP9 inhibitor	p47phox inh	Cl transport mod	14-3-3 Bad PPI	WT yeast gro inh
Cc1cccc(OP(=O)(Nc2ccc(F)cc2)Oc2cccc(C)c2)c1	0.054	-1	-5	0.62	1	61*
COc1ccc(OC)c(N2Cc3ccccc3C2=N)c1	-0.84	-3	-10	0.39	-3	1
COc1ccc(NP(=O)(Oc2ccc(Cl)cc2)Oc2ccc(Cl)cc2)cc1OC	-0.038	2	-19	0.14	-22	65*
CCCCOc1ccc(CN2CCN(CC)CC2)cc1	·	-1	-9	-1.2	86*	-1
O=C1NC(=O)C(CCc2ccncc2)(Cc2cccc(Cl)c2Cl)C(=O)N1c1ccc(Br)cc1 (stereo not given)	·	-10	6	0.19	-2	75*
O=C(c1ccc(N2CC3CC(C2)c2cccc(=O)n2C3)c([N+](=O)[O-])c1)N1CCCCC1 (stereo not given)	1.2	-2	-4	0.26	-24	-25
OCCNc1c2c(nc3ccccc13)CCCC2	·	-6	7	0.028	14	65*
CCC(C)(C)n1nnnc1C(c1cccs1)N1CC=C(c2ccc(F)cc2)CC1 (stereo not given)	-0.13	-3	-34	·	-9	72*
COc1ccc(NP(=O)(Oc2cccc(C)c2)Oc2cccc(C)c2)cc1OC	-1.4	-8	-5	-1.3	-7	·
Cc1ccc(-n2c(O)c(/C=N/Nc3ccccc3)c(=O)[nH]c2=O)cc1C	·	-6	40*	·	-11	·
C=C1C[C@@H]2[C@H](CC[C@]3(C)C(=O)CC[C@@H]23)[C@@]2(C)C=CC(=O)C=C12	·	0	5	0.34	3	13
CN1C(=O)N(C)C(=O)C2(Cc3cc(N)ccc3N3CCN(c4ccccc4F)CC32)C1=O (stereo not given)	·	-5	-5	·	82*	0
CN1C2CCC1C(COC(=O)c1ccccc1)C(O)C2 (stereo not given)	·	-9	-6	1.3	91*	·
CCOc1ccc(-n2c(O)c(N=Nc3ccc([N+](=O)[O-])cc3)c(=O)[nH]c2=O)cc1	0.76	0	3	-2.6	-10	7
CCOc1ccc(C2CC(c3c(O)n(C)c(=O)n(C)c3=O)=NN2)cc1 (stereo not given)	·	-10	61*	0.65	-12	·
O=C1C2CCN(CC2)C12CC2c1ccc(C(F)(F)F)cc1 (stereo not given)	·	-2	-6	0.13	4	·
CC[n+]1c(SC)ccc2cc(OC)ccc21	·	8	-2	1.5	-6	71*
COc1ccccc1[As](=O)(O)CC(O)COc1ccc(Cl)cc1Cl (stereo not given)	·	-8	-11	-0.035	0	·
COc1ccc(N/N=C/c2c(O)n(-c3ccc(C)c(C)c3)c(=O)[nH]c2=O)cc1	0.23	-12	-3	0.93	0	55
Cc1cccc(OP(N)(=O)Oc2cccc(C)c2)c1	-0.044	0	-5	0.017	-5	·
CN1c2ccccc2Oc2ccccc21	·	-1	2	0.95	10	6
COc1ccc(OC)c(CN2CCCC(C(=O)c3sccc3C)C2)c1 (stereo not given)	·	7	-8	-2.3	-9	·
Cc1c(C(=O)N2CCC3(CC2)OCCO3)oc2ccc(S(=O)(=O)N3CCCCC3)cc12	-0.87	-5	-2	0.32	3	16
Cc1cccc(OP(=O)(NCc2ccccc2)Oc2cccc(C)c2)c1	0.066	-8	-7	0.071	3	69*
C=CCn1c(O)c(C(C)=NC2CCN(Cc3ccccc3)CC2)c(=O)[nH]c1=O	·	-1	-1	-0.074	7	·
SMILES	ROMK primary	RBBP9 inhibitor	p47phox inh	Cl transport mod	14-3-3 Bad PPI	WT yeast gro inh
CCSP1(=S)N=C(N2CCOCC2)C(C#N)=C2CCCN21 (stereo not given)	1.2	-14	-9	0.57	6	12
CCN1CCN(Cc2cc(Br)cc(Br)c2O)CC1	0.1	-9	5	0.078	78*	4
O=C1NC(=O)C(=Cc2ccc(Sc3ccccc3)o2)C(=O)N1	·	-6	-1	-2.5	2	·
CCC(C)N1C(=O)/C(=C\c2ccc(N3CCCCCC3)cc2)C(=O)NC1=S (stereo not given)	0.33	-7	56*	0.19	-18	47
COC(=O)CC1=C(C(=O)OC)C2(C(=O)Nc3c(C)cccc32)C(C#N)=C(N)O1 (stereo not given)	·	-4	-4	0.41	-2	-7
O=C(Oc1c(Cl)cc(Cl)c2ccccc12)N1CCCCC1	·	-15	-4	-0.18	9	73*
O=C(O)C1C2CCC(O2)C1C(=O)NC1CCCCC1 (stereo not given)	-0.085	-4	17	0.37	26	-2
c1ccc(-c2nc(N3CCOCC3)s[n+]2-c2ccccc2)cc1	0.13	-8	41*	1.3	24	-16
Fc1ccc2c(c1)nnn2C1CCN(Cc2nnnn2CCc2ccccc2)CC1	-0.072	-2	-4	-2.3	76*	8
O=C(Nc1ccc(F)cc1)N1CC2CC(C1)c1cccc(=O)n1C2 (stereo not given)	·	-6	-11	0.8	11	73*
O=C(Nc1ccc(F)cc1)OC1CN2CCC1CC2 (stereo not given)	·	-5	-6	·	0	·
CN1C(=O)C(=Cc2ccc(N3CCOCC3)o2)C(=O)N(C)C1=S	·	-5	-226	·	-7	16
O=C(Cc1ccccc1)N1CCN(CC2CC=CCC2)CC1 (stereo not given)	-0.64	-4	-5	0.55	77*	10
Cc1ccc2c(c1)C1CN(C)CCC1N2C(=O)c1cn(-c2ccccc2)nc1-c1ccccc1 (stereo not given)	-1.9	-8	-12	-0.42	1	86*
O=C(c1c[nH]c2ccc(S(=O)(=O)N3CCOCC3)cc2c1=O)N1CCC2(CC1)OCCO2	1	-3	0	0.38	18	11
CCCCc1nc2ccccc2c(=O)n1-c1ccc(Cl)cc1[N+](=O)[O-]	·	-1	5	·	-8	64*
CCC(C)N1C(=O)/C(=C\c2cc3c4c(c2)CCCN4CCC3)C(=O)NC1=S (stereo not given)	-0.74	-1	63*	-0.43	-6	13
NC(=O)c1ccc(N=Nc2c(O)[nH]c(=O)[nH]c2=O)cc1	·	-4	-13	0.44	11	-14
Cc1cc(C=C2C(=O)NC(=O)NC2=O)c(C)n1-c1cccnc1	·	5	-14	-0.29	-2	·
CSc1ccc(C(=O)C2CCCN(Cc3cc4ccccc4[nH]3)C2)cc1 (stereo not given)	0.72	-10	-44	0.41	-6	66*
CN1CCN(C(=O)COc2ccc(S(=O)(=O)NCc3ccccc3)cc2Cl)CC1	0.083	2	-3	·	75*	14
O=C(Nc1ccccc1)N1CC2CC(C1)c1cccc(=O)n1C2 (stereo not given)	-0.62	0	0	1	-8	-2
CCN(CC)c1ccc(/C=N/c2sc3c(c2C#N)C2CCN3CC2)c(O)c1	-0.27	-5	74*	0	-2	23

Source: PubChem (several laboratories)
